Experimental data published in ChEMBL document CHEMBL1250551, “Improvement of water-solubility of biarylcarboxylic acid peroxisome proliferator-activated receptor (PPAR) δ-selective partial agonists by disruption of molecular planarity/symmetry” (Bioorg Med Chem, 2010).
pEC50: −log10 of the molar value. In brackets after ≈: the same amount, converted by molar mass.

Experiments:
[1] = biological target: T1, Peroxisome proliferator-activated receptor gamma (Homo sapiens, UniProt P37231); assay: Partial agonist activity at human recombinant PPARgamma LBD expressed in HEK293 cells co-transfected with Gal4 assessed as beta-galactosidase activity at 1 uM by luciferase based transactivation assay; type: functional, cell-based
T1 sequence (P37231 whole entry): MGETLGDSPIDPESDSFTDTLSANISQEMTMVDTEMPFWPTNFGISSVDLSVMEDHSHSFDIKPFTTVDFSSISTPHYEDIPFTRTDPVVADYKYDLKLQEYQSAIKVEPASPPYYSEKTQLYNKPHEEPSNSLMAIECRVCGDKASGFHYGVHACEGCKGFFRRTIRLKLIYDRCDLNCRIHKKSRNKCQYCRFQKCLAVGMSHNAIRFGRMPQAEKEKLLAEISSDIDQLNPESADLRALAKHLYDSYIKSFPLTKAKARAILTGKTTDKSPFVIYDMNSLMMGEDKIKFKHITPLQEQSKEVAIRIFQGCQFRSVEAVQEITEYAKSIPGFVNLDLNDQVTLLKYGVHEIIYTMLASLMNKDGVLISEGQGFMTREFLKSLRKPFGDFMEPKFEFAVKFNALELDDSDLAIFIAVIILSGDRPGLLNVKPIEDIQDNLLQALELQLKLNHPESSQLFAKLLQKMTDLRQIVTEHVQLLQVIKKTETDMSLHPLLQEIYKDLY

[2] = Thermodynamic aqueous solubility of the compound in 1:15 M of 50% EtOH and phosphate buffer at pH 7.4; type: physicochemical; details: for solubility: buffer; for solubility thermodynamic: 50% EtOH and phosphate buffer
Method in brief: (§1)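 Thermodynamic solubility: about 1 mg solid ground in agate mortar, suspended in 1.0 mL of either 1:15 M phosphate buffer pH 7.4 or an equal-volume mix of that buffer with EtOH. Shaken 48 h at 25 °C, filtered (0.22 µm), filtrate diluted in DMF and quantified by reversed-phase HPLC-UV (262–295 nm) against a calibration curve, corrected for dilution.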

[3] = Thermodynamic aqueous solubility of the compound in phosphate buffer at pH 7.4; type: physicochemical; method in brief: as §1
[4] = biological target: T2, Peroxisome proliferator-activated receptor delta (Homo sapiens, UniProt Q03181); assay: Partial agonist activity at human recombinant PPARdelta LBD expressed in HEK293 cells co-transfected with Gal4 assessed as beta-galactosidase activity by luciferase based transactivation assay; type: functional, cell-based
T2 sequence (Q03181 whole entry): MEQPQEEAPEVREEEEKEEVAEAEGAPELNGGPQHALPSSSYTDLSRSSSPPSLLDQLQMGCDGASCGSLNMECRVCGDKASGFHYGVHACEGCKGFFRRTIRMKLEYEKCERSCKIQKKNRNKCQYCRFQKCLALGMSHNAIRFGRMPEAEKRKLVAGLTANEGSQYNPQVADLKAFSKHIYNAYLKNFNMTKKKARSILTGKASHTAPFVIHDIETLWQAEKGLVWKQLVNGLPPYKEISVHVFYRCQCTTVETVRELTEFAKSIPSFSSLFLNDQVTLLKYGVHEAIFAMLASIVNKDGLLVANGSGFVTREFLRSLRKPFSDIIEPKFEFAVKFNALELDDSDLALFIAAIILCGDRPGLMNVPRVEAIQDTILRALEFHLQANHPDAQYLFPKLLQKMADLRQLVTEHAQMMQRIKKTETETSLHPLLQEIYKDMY

[5] = biological target: T3, Peroxisome proliferator-activated receptor alpha (Homo sapiens, UniProt Q07869); assay: Partial agonist activity at human recombinant PPARalpha LBD expressed in HEK293 cells co-transfected with Gal4 assessed as beta-galactosidase activity at 1 uM by luciferase based transactivation assay; type: functional, cell-based
T3 sequence (Q07869 whole entry): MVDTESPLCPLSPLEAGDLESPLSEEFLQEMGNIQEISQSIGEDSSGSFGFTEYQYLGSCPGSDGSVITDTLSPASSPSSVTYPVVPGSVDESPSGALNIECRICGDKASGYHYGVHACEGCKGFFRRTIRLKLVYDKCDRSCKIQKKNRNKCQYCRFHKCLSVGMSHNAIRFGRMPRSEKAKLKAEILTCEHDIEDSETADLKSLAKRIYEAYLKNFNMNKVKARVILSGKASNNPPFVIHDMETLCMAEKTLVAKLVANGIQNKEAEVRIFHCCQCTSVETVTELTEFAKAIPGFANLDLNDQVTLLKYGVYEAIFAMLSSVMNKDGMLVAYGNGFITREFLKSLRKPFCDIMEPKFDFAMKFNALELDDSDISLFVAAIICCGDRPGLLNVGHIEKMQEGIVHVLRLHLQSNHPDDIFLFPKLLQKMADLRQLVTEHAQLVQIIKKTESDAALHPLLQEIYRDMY
Method in brief: (§2)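 GAL4-hPPAR LBD fusion transactivation: cells co-transfected with CMX-GAL4N-hPPAR LBD receptor plasmid, TK-MH100x4-LUC reporter and CMX β-galactosidase normalization plasmid. Positive controls (fenofibric acid for PPARα; ciglitazone 100 nM for PPARγ) and test compounds added 6 h later; overnight incubation. Luminescence read after luciferin addition; β-galactosidase absorbance at 405 nm used for normalization.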

[6] = biological target: T2, Peroxisome proliferator-activated receptor delta; assay: Partial agonist activity at human recombinant PPARdelta LBD expressed in HEK293 cells co-transfected with Gal4 assessed as beta-galactosidase activity at 1 uM by luciferase based transactivation assay; type: functional, cell-based; method in brief: as §2
[7] = biological target: T3, Peroxisome proliferator-activated receptor alpha; assay: Partial agonist activity at human recombinant PPARalpha LBD expressed in HEK293 cells co-transfected with Gal4 assessed as beta-galactosidase activity by luciferase based transactivation assay; type: functional, cell-based; method in brief: as §2
[8] = biological target: T4, Peroxisome proliferator-activated receptor alpha (Homo sapiens) (UniProt Q07869); assay: Partial agonist activity at human recombinant PPARalpha LBD expressed in HEK293 cells co-transfected with Gal4 assessed as beta-galactosidase activity by luciferase based transactivation assay relative to fenofibric acid; type: functional, cell-based
T4 sequence (whole entry): T3 sequence (Q07869 whole entry)
Method in brief: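 GAL4-based reporter system analogous to the PPARδ assay, using a GAL4 DNA-binding domain–PPARα LBD chimera, TK-MH100x4-LUC reporter and CMX β-galactosidase for normalization. Positive control and test compounds were added 6 h after the preceding step and incubated overnight. Luciferase luminescence was read after luciferin addition, and β-galactosidase by absorbance at 405 nm. Efficacy was expressed relative to fenofibric acid.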

Compound	EC50 [1]	solubility thermodynamic [3]	EC50 [5]	solubility thermodynamic [2]	further results
CCCCOc1ccc(-c2cccc(C(=O)O)c2)cc1CNC(=O)c1ccc(C(F)(F)F)cc1F	Not Active	< 1 µg/mL			solubility [2]: 1350 µg/mL (≈ 2760 µM)
CCCCOc1ccc(-c2c(F)ccc(C(=O)O)c2F)cc1CNC(=O)c1ccc(C(F)(F)F)cc1F	Not Active	21.7 µg/mL (≈ 41.3 µM)	Not Active		pEC50 [4]: 8.24; solubility [2]: 10400 µg/mL (≈ 19800 µM)
CCCC(=O)Oc1ccc(-c2ccc(C(=O)O)cc2)cc1CNC(=O)c1ccc(C(F)(F)F)cc1F					EC50 [6]: Not Active
CCCCOc1ccc(-c2ccc(C(=O)O)cc2C)cc1CNC(=O)c1ccc(C(F)(F)F)cc1F		< 1 µg/mL	Not Active	985 µg/mL (≈ 1960 µM)	
CCCCOc1ccc(-c2ccc(C(=O)O)o2)cc1CNC(=O)c1ccc(C(F)(F)F)cc1F	Not Active		Not Active		
COCCOc1ccc(-c2ccc(C(=O)O)cc2)cc1CNC(=O)c1ccc(C(F)(F)F)cc1F					EC50 [6]: Not Active
CCCCOc1ccc(-c2ccc(C(=O)O)nc2)cc1CNC(=O)c1ccc(C(F)(F)F)cc1F	Not Active		Not Active		
CCCCOc1ccc(-c2cncc(C(=O)O)c2)cc1CNC(=O)c1ccc(C(F)(F)F)cc1F	Not Active	7.62 µg/mL (≈ 15.5 µM)			pEC50 [7]: 5.40; pEC50 [4]: 6.66; solubility [2]: 9030 µg/mL (≈ 18400 µM)
CCCCOc1ccc(-c2ccc(C(=O)O)cc2)cc1CNC(=O)c1ccc(C(F)(F)F)cc1F	Not Active	< 1 µg/mL		375 µg/mL (≈ 766 µM)	
CCCCOc1ccc(-c2ccc(C(=O)O)cc2F)cc1CNC(=O)c1ccc(C(F)(F)F)cc1F	Not Active	< 1 µg/mL	Not Active	3220 µg/mL (≈ 6350 µM)	
CCCCOc1ccc(-c2cccc(C(=O)O)c2C)cc1CNC(=O)c1ccc(C(F)(F)F)cc1F	Not Active	< 1 µg/mL		9950 µg/mL (≈ 19800 µM)	
CCCCOc1ccc(-c2c(C)ncc(C(=O)O)c2C)cc1CNC(=O)c1ccc(C(F)(F)F)cc1F	Not Active	2700 µg/mL (≈ 5210 µM)		17700 µg/mL (≈ 34100 µM)	Efficacy [8]: 100%; pEC50 [7]: 5.38; pEC50 [4]: 7.12
O=C(O)c1ccc(-c2ccc(OCCCO)c(CNC(=O)c3ccc(C(F)(F)F)cc3F)c2)cc1					EC50 [6]: Not Active
CCCCOc1ccc(-c2ccc(C(=O)O)cn2)cc1CNC(=O)c1ccc(C(F)(F)F)cc1F	Not Active		Not Active		
